The text below walks through data of ChEMBL document CHEMBL4387752, “Identification of substituted benzothiazole sulfones as potent and selective inhibitors of endothelial lipase” (Bioorg Med Chem Lett, 2019).

pIC50: −log10 of the molar value. Activity calls are given as the source filed them.

Data set [1] in a line: Ratio of Cmin in C57BL/6 mouse at 20 mg/kg, po bid measured after 24 hrs to IC50 for inhibition of mouse endothelial lipase expressed in HEK293F cells using D31-POPC-HDL as substrate incubated for 2 hrs in presence of mouse plasma by LC/MS analysis. The class given is organism-based. As to conditions: in vivo.
The next data set deals with Mus musculus. Description: Effect on in LDL-C level in C57BL/6 mouse plasma at 20 mg/kg, po bid measured after 1 to 4 days by FPLC analysis. The class given is functional, organism-based. In a few lines: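 Wild-type C57BL/6 mice were dosed at 20 mg/kg p.o. b.i.d. for 4 days alongside a vehicle control group. Lipoprotein profiles were obtained by FPLC on day 1 and day 4, using plasma pooled from 8 mice.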

Data set [2] in a line: Half life in Balb/c mouse at 10 mg/kg, po. The data set is classed as ADME, organism-based. As to conditions: in vivo. In a few lines:
(§1)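 Oral PK in fasted male balb/c mice. Dosing vehicle was ethanol/PEG 400/water (10:60:30).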

The nature of data set [3]: Cmin in C57BL/6 mouse at 20 mg/kg, po bid measured after 24 hrs. The class given is ADME, organism-based. As to conditions: in vivo, read-out: Cmin. In a few lines: (§2)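 Satellite PK cohort of wild-type C57BL/6 mice given 20 mg/kg p.o. b.i.d. over 4 days. Plasma levels were taken at 8, 24 and 102 h.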
Data set [4] is described as follows: Half life in Balb/c mouse at 30 mg/kg, po. The conditions noted are these: in vivo. The data set is classed as ADME, organism-based. In a few lines:
as §1

Data set [5] can be described thus: Metabolic stability in Balb/c mouse liver microsomes assessed as parent compound remaining at 0.5 uM measured after 10 mins. The class given is ADME, Microsome. The conditions noted are these: read-out: Stability. In a few lines: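 Test compound at 0.5 μM was incubated for 10 min with mouse liver microsomes. The read-out is the percentage of parent remaining.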
On the technique in general: Microsomes from liver hold many membrane-bound enzymes, among them those of drug oxidation.

Data set [6] can be described thus: Ratio of Cmin in Balb/c mouse at 20 mg/kg, po bid to IC50 for inhibition of mouse endothelial lipase expressed in HEK293F cells using D31-POPC-HDL as substrate incubated for 2 hrs in presence of mouse plasma by LC/MS analysis. The data set is classed as organism-based. As to conditions: in vivo.
The nature of data set [7]: Half life in Balb/c mouse at 20 mg/kg, po. The class given is ADME, organism-based. The conditions noted are these: in vivo. In short, it runs like this:
as §1

The target of data set [8] is T1, Hepatic triacylglycerol lipase (Homo sapiens, UniProt P11150).
T1 sequence (P11150 whole entry): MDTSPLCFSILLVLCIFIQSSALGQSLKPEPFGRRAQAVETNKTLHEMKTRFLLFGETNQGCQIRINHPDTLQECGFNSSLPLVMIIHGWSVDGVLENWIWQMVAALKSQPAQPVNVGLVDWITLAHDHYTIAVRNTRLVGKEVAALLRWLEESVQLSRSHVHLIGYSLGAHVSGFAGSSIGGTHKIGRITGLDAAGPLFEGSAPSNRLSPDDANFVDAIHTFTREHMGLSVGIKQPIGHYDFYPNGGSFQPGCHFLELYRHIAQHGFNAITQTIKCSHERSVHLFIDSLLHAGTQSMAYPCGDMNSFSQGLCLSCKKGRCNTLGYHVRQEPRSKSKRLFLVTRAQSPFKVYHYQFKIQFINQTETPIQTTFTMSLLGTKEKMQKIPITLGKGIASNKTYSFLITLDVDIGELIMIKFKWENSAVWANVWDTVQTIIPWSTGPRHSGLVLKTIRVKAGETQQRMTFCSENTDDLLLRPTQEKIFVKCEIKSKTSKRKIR
Description: Inhibition of human hepatic lipase expressed in African green monkey COS7 cells using PED-A1 as substrate incubated for 20 mins and measured every 20 secs for 10 mins by FRET assay. The class given is cell-based. In short, it runs like this: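 IC50s were calculated from mean inhibition values of duplicate determinations.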

Data set [9] in a line: Total AUC in Balb/c mouse at 30 mg/kg, po measured after 24 hrs. The class given is ADME, organism-based. Details: dose 30 mg/kg, route oral, time AUCmax. As to conditions: in vivo. In a few lines:
as §1

Data set [10] is described as follows: Cmin in C57BL/6 mouse at 20 mg/kg, po bid measured after 8 hrs. The data set is classed as ADME, organism-based. The conditions noted are these: in vivo, read-out: Cmin. In short, it runs like this: as §2

The term half-life denotes the time needed for the level to fall by half in the phase considered. For orientation: pIC50 means the IC50 on a negative log10 scale, so that one unit is a factor of ten. Usually AUC stands for the area under the concentration-time curve, a measure of exposure. As to `COCCS(=O)(=O)C(C(=O)NCC(=O)NC1CC1)c1nc2ccc(-c3ccc(F)nc3)cc2s1` (stereo unspecified), the Ratio is over 15 in data set [1] and 23 in data set [6]. For the same compound, the outcome in the data set with Mus musculus was inactive. In addition, the figures for the half-life in data set [2], in [4] and in data set [7] were 2.2 h, 2.3 h and 2.3 h, respectively. For the same compound, the concentration at 24 h in data set [3] was determined as 1.8 µM. Also, the remaining at 10 min, 0.5 µM in data set [5] was found to be 81%. Also, the pIC50 in [8] is 6.64. Moreover, the exposure (AUC) at 24 h in data set [9] is 240 µM·h. Moreover, the concentration at 8 h in data set [10] turned out to be 5.2 µM.
